Calls of active or inactive are those of the source. The rule behind the calls is not given here.
What was measured:
Type in all cases: cell-based
[1] = molecular target: Transient receptor potential cation channel subfamily V member 1 (Homo sapiens) (UniProt Q8NER1); assay: Activation of human TRPV1 expressed in BEAS-2B cells assessed as induction of calcium influx at 100 uM by fluro 4-AM dye-based fluorescence assay
Procedure, shortened: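 TRPV1-overexpressing BEAS-2B cells are loaded with Fluo 4-Direct/LHC-9 at room temperature, washed into LHC-9 containing probenecid and Trypan Red, and incubated 30 min at 37 °C. Test solution is made at 3× in LHC9. Fluorescence is followed 1 min at 37 °C. Max ΔF/s relative to medium is expressed as % of the response to 10 μM capsaicin. Minimum triplicate.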

[2] = molecular target: Transient receptor potential cation channel subfamily A member 1 (Homo sapiens, UniProt O75762); assay: Activation of human TRPA1 expressed in HEK293 cells assessed as induction of calcium influx at 100 uM by fluro 4-AM dye-based fluorescence assay; conditions: hek293, 100 µM
Chain of Transient receptor potential cation channel subfamily A member 1 (O75762 whole entry): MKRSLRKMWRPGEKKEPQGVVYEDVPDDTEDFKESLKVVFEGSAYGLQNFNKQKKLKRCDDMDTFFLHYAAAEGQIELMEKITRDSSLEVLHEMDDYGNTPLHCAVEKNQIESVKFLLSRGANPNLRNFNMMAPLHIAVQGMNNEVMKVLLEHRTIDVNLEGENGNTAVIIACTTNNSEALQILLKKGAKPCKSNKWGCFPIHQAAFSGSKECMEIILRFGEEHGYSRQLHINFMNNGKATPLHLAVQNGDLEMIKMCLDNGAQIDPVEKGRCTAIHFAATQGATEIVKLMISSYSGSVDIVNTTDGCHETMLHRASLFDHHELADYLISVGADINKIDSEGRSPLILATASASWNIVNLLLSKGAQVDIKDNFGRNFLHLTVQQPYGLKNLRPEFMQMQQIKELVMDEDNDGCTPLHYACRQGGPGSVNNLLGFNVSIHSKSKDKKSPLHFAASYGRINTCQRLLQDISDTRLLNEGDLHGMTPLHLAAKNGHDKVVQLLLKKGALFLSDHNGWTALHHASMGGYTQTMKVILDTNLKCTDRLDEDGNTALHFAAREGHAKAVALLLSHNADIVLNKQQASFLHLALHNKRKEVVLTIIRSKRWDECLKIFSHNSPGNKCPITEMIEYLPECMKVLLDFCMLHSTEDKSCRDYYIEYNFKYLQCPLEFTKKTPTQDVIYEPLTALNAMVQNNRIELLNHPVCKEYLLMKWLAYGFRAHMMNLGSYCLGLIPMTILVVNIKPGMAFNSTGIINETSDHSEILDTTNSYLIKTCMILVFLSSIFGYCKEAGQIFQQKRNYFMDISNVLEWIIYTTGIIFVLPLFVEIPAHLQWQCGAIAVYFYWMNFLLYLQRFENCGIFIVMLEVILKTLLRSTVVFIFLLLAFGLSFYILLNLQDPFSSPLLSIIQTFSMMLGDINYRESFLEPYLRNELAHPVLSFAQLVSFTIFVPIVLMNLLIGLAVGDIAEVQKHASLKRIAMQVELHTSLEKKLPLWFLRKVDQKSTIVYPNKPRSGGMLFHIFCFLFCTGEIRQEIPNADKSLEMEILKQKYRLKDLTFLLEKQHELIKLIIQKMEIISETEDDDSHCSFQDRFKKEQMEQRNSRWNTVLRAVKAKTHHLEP
Procedure, shortened: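 Stable HEK-293 line grown to confluence on gelatin-coated wells (DMEM:F12, 5% FBS, geneticin 300 μg/mL). Cells loaded 1 h at 37 °C with Fluo 4-Direct/LHC-9, washed into LHC-9 with 1 mM probenecid and Trypan Red, then held 30 min at 37 °C. Compound added at 3× in calcium assay buffer. Fluorescence read 1 min at 37 °C as max ΔF/s versus medium only, expressed as % of 250 μM 2,4-ditert-butylphenol response. At least three replicates.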

[3] = molecular target: Transient receptor potential cation channel subfamily M member 8 (Homo sapiens) (UniProt Q7Z2W7); assay: Activation of human TRPM8 expressed in HEK293 cells assessed as induction of calcium influx at 100 uM by fluro 4-AM dye-based fluorescence assay
Chain of Transient receptor potential cation channel subfamily M member 8 (Homo sapiens) (Q7Z2W7 whole entry, looked up): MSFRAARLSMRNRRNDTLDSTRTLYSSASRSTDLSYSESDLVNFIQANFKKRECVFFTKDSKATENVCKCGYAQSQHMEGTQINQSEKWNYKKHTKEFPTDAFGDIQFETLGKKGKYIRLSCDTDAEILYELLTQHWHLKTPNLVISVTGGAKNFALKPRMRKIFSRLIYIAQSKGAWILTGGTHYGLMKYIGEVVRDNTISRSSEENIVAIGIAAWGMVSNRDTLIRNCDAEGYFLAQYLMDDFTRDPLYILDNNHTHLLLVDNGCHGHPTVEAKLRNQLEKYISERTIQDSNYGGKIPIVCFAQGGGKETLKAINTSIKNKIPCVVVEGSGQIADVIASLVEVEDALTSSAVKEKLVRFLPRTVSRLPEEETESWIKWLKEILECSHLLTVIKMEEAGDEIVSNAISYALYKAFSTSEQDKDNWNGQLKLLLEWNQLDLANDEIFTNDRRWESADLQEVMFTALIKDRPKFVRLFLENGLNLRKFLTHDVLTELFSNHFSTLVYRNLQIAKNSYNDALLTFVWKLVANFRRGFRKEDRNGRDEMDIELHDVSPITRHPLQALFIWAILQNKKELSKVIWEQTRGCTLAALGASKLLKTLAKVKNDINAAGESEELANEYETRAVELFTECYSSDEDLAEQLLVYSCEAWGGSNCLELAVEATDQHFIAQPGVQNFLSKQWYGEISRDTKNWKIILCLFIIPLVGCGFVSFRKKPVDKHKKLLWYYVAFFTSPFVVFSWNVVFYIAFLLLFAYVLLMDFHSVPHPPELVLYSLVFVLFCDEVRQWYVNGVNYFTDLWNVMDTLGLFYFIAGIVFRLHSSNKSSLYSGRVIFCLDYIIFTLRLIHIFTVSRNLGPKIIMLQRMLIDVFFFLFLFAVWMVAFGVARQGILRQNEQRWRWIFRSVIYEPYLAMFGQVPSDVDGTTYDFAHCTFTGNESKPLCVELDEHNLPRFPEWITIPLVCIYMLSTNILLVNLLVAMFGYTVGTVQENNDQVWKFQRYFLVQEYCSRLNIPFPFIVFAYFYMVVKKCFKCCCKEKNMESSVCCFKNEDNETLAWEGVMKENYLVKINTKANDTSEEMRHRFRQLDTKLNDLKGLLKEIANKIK
Procedure, shortened: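 Uses the same HEK-293 stable-line culture and Fluo 4-AM loading (1 h, 37 °C), followed by the probenecid/Trypan Red LHC-9 wash and 30 min equilibration at 37 °C. Treatment is made at 3× in LHC9. Max ΔF/s is read over 1 min at 37 °C, normalized to medium-only and given as % of the 25 μM icilin control. Three or more replicates.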

[4] = molecular target: T1, Transient receptor potential cation channel subfamily V member 3 (Homo sapiens) (UniProt Q8NET8); assay: Activation of human TRPV3 expressed in HEK293 cells assessed as induction of calcium influx at 100 uM by fluro 4-AM dye-based fluorescence assay
T1 sequence (whole entry): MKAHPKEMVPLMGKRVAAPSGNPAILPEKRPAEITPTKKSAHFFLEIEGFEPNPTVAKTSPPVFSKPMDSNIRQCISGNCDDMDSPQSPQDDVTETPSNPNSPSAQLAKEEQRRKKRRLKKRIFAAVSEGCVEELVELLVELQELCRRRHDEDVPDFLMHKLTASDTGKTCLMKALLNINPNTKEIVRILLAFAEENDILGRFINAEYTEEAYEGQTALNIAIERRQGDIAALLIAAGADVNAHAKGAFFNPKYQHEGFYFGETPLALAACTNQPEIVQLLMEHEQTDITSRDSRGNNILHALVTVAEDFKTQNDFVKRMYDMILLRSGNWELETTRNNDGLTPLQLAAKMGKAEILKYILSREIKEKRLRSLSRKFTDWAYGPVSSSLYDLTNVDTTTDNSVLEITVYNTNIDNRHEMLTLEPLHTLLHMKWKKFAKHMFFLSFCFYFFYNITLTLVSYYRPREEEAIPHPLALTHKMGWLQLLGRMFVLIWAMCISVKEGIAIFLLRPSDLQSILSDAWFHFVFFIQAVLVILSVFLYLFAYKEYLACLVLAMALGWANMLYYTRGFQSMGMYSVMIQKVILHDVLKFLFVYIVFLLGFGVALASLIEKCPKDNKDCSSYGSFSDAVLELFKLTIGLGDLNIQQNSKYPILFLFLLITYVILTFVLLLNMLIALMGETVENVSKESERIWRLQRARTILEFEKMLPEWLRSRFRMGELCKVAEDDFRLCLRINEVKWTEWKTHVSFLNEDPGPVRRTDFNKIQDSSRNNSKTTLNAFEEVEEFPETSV
Procedure, shortened: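 Confluent HEK-293 cells stably expressing the channel are dye-loaded 1 h at 37 °C, washed, and equilibrated 30 min at 37 °C in LHC-9 with 1 mM probenecid. Compounds are dosed at 3× in calcium assay buffer. The 1-min read at 37 °C gives max ΔF/s over medium, reported as % of the 300 μM carvacrol agonist control. At least three replicates.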

[5] = molecular target: Transient receptor potential cation channel subfamily V member 4 (Homo sapiens) (UniProt Q9HBA0); assay: Activation of human TRPV4 expressed in HEK293 cells assessed as induction of calcium influx at 100 uM by fluro 4-AM dye-based fluorescence assay
Chain of Transient receptor potential cation channel subfamily V member 4 (Homo sapiens) (Q9HBA0 whole entry): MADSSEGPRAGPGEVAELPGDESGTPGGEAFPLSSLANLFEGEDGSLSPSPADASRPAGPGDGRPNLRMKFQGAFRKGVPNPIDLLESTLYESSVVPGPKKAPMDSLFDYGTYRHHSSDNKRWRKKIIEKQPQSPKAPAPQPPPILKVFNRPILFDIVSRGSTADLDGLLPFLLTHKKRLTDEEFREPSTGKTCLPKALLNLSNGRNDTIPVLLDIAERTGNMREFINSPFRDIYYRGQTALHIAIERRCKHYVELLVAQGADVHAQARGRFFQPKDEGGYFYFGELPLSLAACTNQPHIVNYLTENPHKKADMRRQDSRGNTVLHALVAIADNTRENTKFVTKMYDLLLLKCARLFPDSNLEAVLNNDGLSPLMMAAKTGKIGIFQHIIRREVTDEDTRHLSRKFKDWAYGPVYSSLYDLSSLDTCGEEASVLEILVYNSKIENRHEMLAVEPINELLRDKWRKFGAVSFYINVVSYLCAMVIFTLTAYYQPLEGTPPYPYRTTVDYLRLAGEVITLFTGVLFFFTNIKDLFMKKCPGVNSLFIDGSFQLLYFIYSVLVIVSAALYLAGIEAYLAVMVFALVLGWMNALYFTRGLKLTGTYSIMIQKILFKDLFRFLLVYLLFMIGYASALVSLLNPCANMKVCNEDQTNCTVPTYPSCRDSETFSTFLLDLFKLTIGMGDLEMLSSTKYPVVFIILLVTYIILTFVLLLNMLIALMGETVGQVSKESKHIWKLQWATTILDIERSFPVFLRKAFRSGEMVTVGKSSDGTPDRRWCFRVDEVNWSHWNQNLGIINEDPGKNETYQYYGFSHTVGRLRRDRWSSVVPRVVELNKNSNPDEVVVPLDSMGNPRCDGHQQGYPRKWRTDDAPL
Procedure, shortened: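 HEK-293 stable overexpressors on gelatin-coated plates are loaded with Fluo 4-AM (1 h, 37 °C), then given probenecid/Trypan Red LHC-9 and 30 min at 37 °C. Treatments are prepared at 3× in LHC9, with 1-min monitoring at 37 °C. Max ΔF/s versus medium only is given as % of the 30 nM GSK1016790A control. Three replicates minimum.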

Chain of Transient receptor potential cation channel subfamily V member 1 (Homo sapiens) (Q8NER1 whole entry): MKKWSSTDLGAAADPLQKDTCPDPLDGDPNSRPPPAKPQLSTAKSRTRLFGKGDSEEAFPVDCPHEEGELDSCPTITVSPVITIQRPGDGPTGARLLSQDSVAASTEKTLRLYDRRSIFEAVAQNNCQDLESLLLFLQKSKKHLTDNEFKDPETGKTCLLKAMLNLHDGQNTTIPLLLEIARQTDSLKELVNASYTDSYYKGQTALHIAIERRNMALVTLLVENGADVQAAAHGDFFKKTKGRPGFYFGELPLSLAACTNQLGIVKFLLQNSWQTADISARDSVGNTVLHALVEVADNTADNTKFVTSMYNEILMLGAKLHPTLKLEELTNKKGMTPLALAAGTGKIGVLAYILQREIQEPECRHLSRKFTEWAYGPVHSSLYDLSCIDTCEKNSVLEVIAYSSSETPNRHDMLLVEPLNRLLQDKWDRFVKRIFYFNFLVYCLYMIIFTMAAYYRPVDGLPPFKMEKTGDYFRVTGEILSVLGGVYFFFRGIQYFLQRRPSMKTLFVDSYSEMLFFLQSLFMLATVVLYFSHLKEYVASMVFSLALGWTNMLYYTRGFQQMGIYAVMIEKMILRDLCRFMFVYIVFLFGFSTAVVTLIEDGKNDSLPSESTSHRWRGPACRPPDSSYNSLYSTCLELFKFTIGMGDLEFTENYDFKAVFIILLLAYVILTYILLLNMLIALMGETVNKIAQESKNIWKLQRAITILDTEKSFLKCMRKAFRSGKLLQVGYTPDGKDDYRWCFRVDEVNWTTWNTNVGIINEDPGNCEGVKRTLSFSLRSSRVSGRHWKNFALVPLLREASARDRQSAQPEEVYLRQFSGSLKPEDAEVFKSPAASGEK

Activity [1]	Activity [2]	Activity [3]	Activity [4]	Activity [5]	Structure (SMILES)
inactive	Active	Active	inactive	inactive	CC(C)C[C@@H]1NC(=O)[C@@H](CC(C)C)OC(=O)CCNC(=O)[C@H](Cc2ccc(O)cc2)NC(=O)[C@H](CC(C)C)OC1=O
inactive	Active	Active	inactive	inactive	CC(C)C[C@@H]1NC(=O)[C@@H](CC(C)C)OC(=O)CCNC(=O)[C@H](Cc2ccccc2)NC(=O)[C@H](CC(C)C)OC1=O
